According to ChEMBL document CHEMBL1155241, “Investigation of N-aryl-3-alkylidenepyrrolinones as potential Niemann-Pick type C disease therapeutics” (2009):
Active and inactive are the calls of the source. The calls are words filed in the database; no cut-off is given here.

Assays:
[1] = Inhibition of LDL endocytosis in NPC1 deficient chinese hamster cells assessed as ratio of DiI-labeled LDL level in treated to untreated control at 10 uM after 18 hrs by fluorimetry
[2] = molecular target: T1, Sterol O-acyltransferase 1 (Cricetulus griseus) (UniProt Q60457); experiment: Increase in ACAT-induced cholesterol esterification in NPC1 deficient chinese hamster CT60 cells assessed as ratio of [14C]oleic acid incorporation in treated to untreated control at 10 uM; format: cell-based
T1 sequence (whole entry): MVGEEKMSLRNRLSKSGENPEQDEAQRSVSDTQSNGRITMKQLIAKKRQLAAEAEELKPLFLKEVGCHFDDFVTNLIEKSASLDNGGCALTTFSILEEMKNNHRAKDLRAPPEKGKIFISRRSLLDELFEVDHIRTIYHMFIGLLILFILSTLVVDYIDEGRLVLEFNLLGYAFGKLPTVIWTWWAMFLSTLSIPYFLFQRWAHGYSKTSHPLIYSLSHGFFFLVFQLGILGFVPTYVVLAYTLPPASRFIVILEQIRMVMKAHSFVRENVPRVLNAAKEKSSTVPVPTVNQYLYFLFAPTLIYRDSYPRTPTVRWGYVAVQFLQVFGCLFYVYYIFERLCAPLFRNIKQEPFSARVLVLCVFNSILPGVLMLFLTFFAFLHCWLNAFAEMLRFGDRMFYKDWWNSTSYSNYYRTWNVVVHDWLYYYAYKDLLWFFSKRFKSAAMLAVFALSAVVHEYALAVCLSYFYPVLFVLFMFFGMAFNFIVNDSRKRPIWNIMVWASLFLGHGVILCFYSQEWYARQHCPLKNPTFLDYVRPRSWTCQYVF
Outline: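 CT60 cells treated 18 h at 10 µM. ACAT esterification measured as incorporation of [14C]-oleic acid into cholesteryl-[14C]-oleate, normalized to cellular protein. Expressed relative to solvent-treated controls.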

[3] = Reduction in cholesterol level in lysosomal storage organelles of NPC1 deficient chinese hamster CT43 cells at 10 uM by LSO compartment ratio assay; format: functional, Cricetulus griseus; design: scale not given: the % may be the effect or the level left
Cricetulus griseus [4] = organism: Cricetulus griseus; experiment: Increase in cholesterol efflux in chinese hamster TRVb1 cells expressing human transferrin receptor at 10 uM after 18 hrs by [3H]cholesterol incorporation assay; format: functional
Outline: (§1)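 Cells labeled 24 h with 1 µCi/ml [3H]-cholesterol, then incubated 18 h with 10 µM compound. Efflux went to serum acceptors. Efflux is supernatant radioactivity divided by supernatant plus cell-monolayer radioactivity, compared with solvent-treated control cells.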

CT60 = experiment: Increase in cholesterol efflux in NPC1 deficient chinese hamster CT60 cells at 10 uM after 18 hrs by [3H]cholesterol incorporation assay; format: functional, cell-based; details: Cricetulus griseus
Outline: as §1

[5] = Effect on cholesterol esters content in NPC1 deficient chinese hamster CT60 cells assessed as ratio of cholesteryl esters level in treated to untreated control at 10 uM by gas chromatography; format: functional, Cricetulus griseus
Outline: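 CT60 cells exposed to 10 µM for 18 h alongside solvent (DMSO) controls. Total cellular cholesteryl ester measured by GC and expressed per µg cell protein. Reported relative to solvent-treated cells.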

[6] = Inhibition of LDL endocytosis in wild type chinese hamster 25RA cells assessed as ratio of DiI-labeled LDL level in treated to untreated control at 10 uM after 35 mins by fluorimetry; format: functional, Cricetulus griseus
Outline: (§2)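 CT60 or 25RA cells incubated with compound together with DiI-labeled LDL, either 35 min (short) or 18 h (long). Uptake quantified as DiI fluorescence intensity per cell area and normalized to the mean of solvent (DMSO)-treated samples.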

[7] = Inhibition of LDL endocytosis in NPC1 deficient chinese hamster CT60 cells assessed as ratio of DiI-labeled LDL level in treated to untreated control at 10 uM after 35 mins by fluorimetry; format: functional, Cricetulus griseus
Outline: as §2

[8] = Inhibition of LDL endocytosis in NPC1 deficient chinese hamster CT60 cells assessed as ratio of DiI-labeled LDL level in treated to untreated control at 10 uM after 18 hrs by fluorimetry; format: functional, Cricetulus griseus
Outline: as §2

[9] = Reduction in cholesterol level in lysosomal storage organelles of NPC1 deficient chinese hamster CT60 cells at 10 uM by LSO compartment ratio assay; format: functional, Cricetulus griseus; design: scale not given: the % may be the effect or the level left
Cricetulus griseus [10] = organism: Cricetulus griseus; experiment: Increase in cholesterol efflux in wild type chinese hamster 25RA cells with SCAP gene gain of function mutation at 10 uM after 18 hrs by [3H]cholesterol incorporation assay; format: functional
Outline: as §1

Ratio [2]: 1.49
SMILES: O=C(O)c1ccc(N2C(=O)/C(=C\c3ccc(-c4ccc(Br)cc4)o3)C=C2c2ccccc2)cc1
Ratio [1]: 0.67 | Activity [3]: 80% | Activity (Cricetulus griseus [4]): Active | Activity (CT60): Active | Ratio [5]: 1.05 | Ratio [6]: 1.16 | Ratio [7]: 0.93 | Ratio [8]: 0.59 | Activity [9]: 30% | Activity (Cricetulus griseus [10]): Active
